Columns and labels:
[1] = target: T1, Mfd (Escherichia coli, UniProt P30958); test: Isothermal titration calorimetry; assay type: binding, E. coli; conditions: ITC, 25 °C; no inhibitor
T1 sequence (P30958 1-1148): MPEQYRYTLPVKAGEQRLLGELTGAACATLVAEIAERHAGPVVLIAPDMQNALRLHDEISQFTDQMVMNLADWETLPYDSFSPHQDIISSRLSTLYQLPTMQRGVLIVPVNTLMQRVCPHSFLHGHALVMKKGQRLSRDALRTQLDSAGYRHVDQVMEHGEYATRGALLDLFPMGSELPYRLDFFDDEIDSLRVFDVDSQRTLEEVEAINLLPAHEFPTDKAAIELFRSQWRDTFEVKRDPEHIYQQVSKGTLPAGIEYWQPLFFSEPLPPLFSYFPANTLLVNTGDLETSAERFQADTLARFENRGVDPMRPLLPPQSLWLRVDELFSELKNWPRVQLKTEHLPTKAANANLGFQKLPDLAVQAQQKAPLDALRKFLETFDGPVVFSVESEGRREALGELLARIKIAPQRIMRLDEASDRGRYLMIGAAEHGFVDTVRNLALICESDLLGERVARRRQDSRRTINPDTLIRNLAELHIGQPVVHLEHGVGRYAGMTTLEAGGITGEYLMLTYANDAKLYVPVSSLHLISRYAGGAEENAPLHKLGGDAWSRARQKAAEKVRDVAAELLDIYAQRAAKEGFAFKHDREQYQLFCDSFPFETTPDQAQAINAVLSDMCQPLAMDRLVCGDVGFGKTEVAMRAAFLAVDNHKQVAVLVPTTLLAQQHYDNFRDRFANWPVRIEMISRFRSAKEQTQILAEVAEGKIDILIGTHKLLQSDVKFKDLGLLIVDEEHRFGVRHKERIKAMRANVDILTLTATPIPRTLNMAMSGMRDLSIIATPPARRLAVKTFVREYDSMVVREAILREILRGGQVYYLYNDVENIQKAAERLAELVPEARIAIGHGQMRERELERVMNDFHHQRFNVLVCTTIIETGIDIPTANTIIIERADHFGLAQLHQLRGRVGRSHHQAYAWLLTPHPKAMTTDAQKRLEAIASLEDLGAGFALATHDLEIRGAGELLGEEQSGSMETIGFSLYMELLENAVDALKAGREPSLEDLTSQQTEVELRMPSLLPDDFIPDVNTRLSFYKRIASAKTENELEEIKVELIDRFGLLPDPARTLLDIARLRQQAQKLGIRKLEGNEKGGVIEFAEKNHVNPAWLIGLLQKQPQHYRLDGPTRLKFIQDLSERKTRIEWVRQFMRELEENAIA
How it was run: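 Full-length E. coli Mfd (20 µM) in 0.1 M Tris, 0.2 M NaCl, 4% DMSO, pH 8 at 25 °C. Titrated with 20 injections of 2.5 µL of 200 µM test compound at 300 s intervals. For the competition run, Mfd was preincubated with test compound, then ATP (200 µM) binding was measured. A = Ka/Kapp. Performed in triplicate.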

[2] = test system: P. aeruginosa CIP27853; test: Mouse lung infection, CFU in lung at 24 h; assay type: in vivo; conditions: MPN at 10 mg/ml, i.p.
[3] = test system: HeLa cells; test: Cytotoxicity, CellTiter96 AQueous; assay type: cell-based, human; conditions: 1 h; MPN 10 and 100 µM, NM102 10 and 300 µM, NM102 nanoformulation 1.29 and 5.16 mM
How it was run: (§1)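 Cells grown in DMEM with 10% heat-inactivated FBS, 1 U/mL penicillin and 1 µg/mL streptomycin (37 °C, 5% CO2). At 70% confluency, trypsinised and seeded at 4 × 10^4 cells/well, then incubated overnight. Switched to antibiotic-free DMEM 2 h before assay. Exposed 1 h in HBSS with 10% DMSO or empty-nanoformulation controls. MTS reagent added for 1 h, A490 read. Reagent and compound backgrounds subtracted; normalised to untreated cells.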

[4] = test system: K. pneumoniae ATCC 700603 wt; test: Mouse lung infection, CFU in lung at 24 h; assay type: in vivo; conditions: MPN 10 mg/kg i.p.
How it was run: (§2)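 Nine-week-old female C57BL/6J mice were anaesthetized with ketamine (79 mg/kg) and xylazine (9 mg/kg) i.p. Infected intranasally with 1 × 10^7 CFU in 20 µL PBS from late-exponential cultures. MPN was given at 10 mg/kg i.p. At 24 h mice were killed and the left lung homogenized in PBS. Lung CFU were counted by serial dilution on LB agar and expressed as log CFU per gram.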

[5] = test system: K. pneumoniae ALE; test: Mouse lung infection, CFU in lung at 24 h; assay type: in vivo; conditions: MPN 10 mg/kg i.p.
How it was run: as §2

[6] = test system: Vero cells; test: Cytotoxicity, CellTiter96 AQueous; assay type: cell-based, monkey; conditions: 1 h; MPN 10 and 100 µM, NM102 10 and 300 µM, NM102 nanoformulation 1.29 and 5.16 mM
How it was run: as §1

[7] = test system: K. pneumoniae ∆mfd; test: Mouse lung infection, CFU in lung at 24 h, ∆mfd mutant; assay type: in vivo; conditions: NF-NM102 6 mg/kg or MPN 10 mg/kg i.p.

Nc1ncnc2c1ncn2[C@@H]1O[C@H](COP(=O)(O)OP(=O)(O)OP(=O)(O)O)[C@@H](O)[C@H]1O [ATP]
Kd [1]: 145 ± 9 µM

C[C@@H](O)[C@H]1C(=O)N2C(C(=O)O)=C(S[C@@H]3CN[C@H](C(=O)N(C)C)C3)[C@H](C)[C@H]12 [MPN, meropenem]
decrease of bacterial load [2]: 26 times
cytotoxicity [3]: no toxicity
reduction of the bacterial load [4]: 93%
effect on bacterial load in the lung [5]: no significant effect
cytotoxicity [6]: induced cytotoxicity
effect on bacterial burden of the ∆mfd mutant [7]: inhibited
